From ChEMBL document CHEMBL2086304, “Synthesis and in vitro antimycobacterial and isocitrate lyase inhibition properties of novel 2-methoxy-2'-hydroxybenzanilides, their thioxo analogues and benzoxazoles” (Eur J Med Chem, 2012)
Values after ≈ are worked out from the molar mass of the structure shown.

Tests used:
Mycobacterium kansasii [1] = assay: Antimycobacterial activity against isoniazid resistance Mycobacterium kansasii 225/80 after 7 days by micromethod; format: functional; details: 225/80, 168 h
[2] = tested on: Mycobacterium tuberculosis; assay: Antimycobacterial activity against Mycobacterium tuberculosis 331/88 after 21 days by micromethod; format: functional; details: 331/88, 504 h
Procedure, shortened: (§1)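 Inocula: M. tuberculosis My 331/88 at 10^-3 dilution, M. avium My 330/88 at 10^-5, M. kansasii My 235/80 and clinical isolate 6509/96 at 10^-4. Compounds added in DMSO at 1000 down to 0.5 (twofold series). Read at 14 and 21 days, plus 7 days for M. kansasii. MIC taken as lowest concentration inhibiting growth.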

Mycobacterium avium [3] = assay: Antimycobacterial activity against isoniazid resistance Mycobacterium avium 330/88 after 14 days by micromethod; format: functional; details: 330/88, 336 h; procedure, shortened: as §1
[4] = tested on: Mycobacterium tuberculosis; assay: Antimycobacterial activity against Mycobacterium tuberculosis 331/88 after 14 days by micromethod; format: functional; details: 331/88, 336 h; procedure, shortened: as §1
[5] = Selectivity index, ratio of IC50 for human HepG2 cells to MIC for Mycobacterium tuberculosis 331/88 after 14 days; format: functional
Procedure, shortened: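 Cytotoxicity in Hep G2 cells (passage 12), 10,000 cells/well, in MEM with 10% FBS, 1% glutamine and 1% nonessential amino acids. Cells preincubated 24 h, 37 °C, 5% CO2. Compounds in DMSO at eight concentrations in quadruplicate, 24 h. MTS-type reagent added for 1.5 h, A490 read, IC50 taken at 50% viability. SI = this IC50 over the 14-day M. tuberculosis MIC.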

HepG2 = assay: Cytotoxicity against human HepG2 cells after 24 hrs by CellTiter-96 cell viability assay; format: functional, cell-based; details: HepG2, 24 h
Procedure, shortened: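 Hep G2 human hepatic cells (passage 12), 10,000 per well, grown 24 h at 37 °C, 5% CO2 in MEM with 1% glutamine, 10% FBS and 1% nonessential amino acids. Compounds in DMSO at eight increasing concentrations, quadruplicate, 24 h at 37 °C. Kit reagent added, 1.5 h at 37 °C, absorbance 490 nm. IC50 is the concentration reducing viability to 50% of control.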

Mycobacterium kansasii [6] = assay: Antimycobacterial activity against Mycobacterium kansasii 6509/96 clinical isolate after 7 days by micromethod; format: functional; details: 6509/96, 168 h; procedure, shortened: as §1
Mycobacterium kansasii [7] = assay: Antimycobacterial activity against Mycobacterium kansasii 6509/96 clinical isolate after 14 days by micromethod; format: functional; details: 6509/96, 336 h; procedure, shortened: as §1
[8] = biological target: T1, Isocitrate lyase (Mycobacterium tuberculosis) (UniProt P9WKK7); assay: Inhibition of Mycobacterium tuberculosis H37Rv isocitrate lyase expressed in Escherichia coli HB101 at 10 umol/L
T1 sequence (whole entry): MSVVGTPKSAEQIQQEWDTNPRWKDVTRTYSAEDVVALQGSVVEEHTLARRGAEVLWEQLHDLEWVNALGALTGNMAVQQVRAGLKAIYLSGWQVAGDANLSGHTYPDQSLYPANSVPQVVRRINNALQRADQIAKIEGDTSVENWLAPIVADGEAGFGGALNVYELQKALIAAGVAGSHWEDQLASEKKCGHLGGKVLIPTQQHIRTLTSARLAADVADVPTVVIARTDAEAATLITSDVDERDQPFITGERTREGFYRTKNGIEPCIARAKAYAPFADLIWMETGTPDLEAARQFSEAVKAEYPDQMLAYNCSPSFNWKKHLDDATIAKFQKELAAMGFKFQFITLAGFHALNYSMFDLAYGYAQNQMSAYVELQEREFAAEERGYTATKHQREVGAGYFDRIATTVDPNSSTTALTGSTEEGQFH
Procedure, shortened: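 Isocitrate lyase assayed per Dixon–Kornberg in 96-well format. Buffer: 50 mmol/L KH2PO4, 4 mmol/L MgCl2, 4 mmol/L phenylhydrazine, 12 mmol/L cysteine, pH 7.0. Glyoxylate phenylhydrazone read at 324 nm. Compounds added in DMSO, with DMSO-alone inhibition subtracted.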

Mycobacterium avium [9] = assay: Antimycobacterial activity against isoniazid resistance Mycobacterium avium 330/88 after 21 days by micromethod; format: functional; details: 330/88, 504 h; procedure, shortened: as §1
Mycobacterium kansasii [10] = assay: Antimycobacterial activity against isoniazid resistance Mycobacterium kansasii 225/80 after 21 days by micromethod; format: functional; details: 225/80, 504 h
Mycobacterium kansasii [11] = assay: Antimycobacterial activity against isoniazid resistance Mycobacterium kansasii 225/80 after 14 days by micromethod; format: functional; details: 225/80, 336 h
Mycobacterium kansasii [12] = assay: Antimycobacterial activity against Mycobacterium kansasii 6509/96 clinical isolate after 21 days by micromethod; format: functional; details: 6509/96, 504 h; procedure, shortened: as §1

SMILES	MIC (Mycobacterium kansasii [1])	MIC [2]	MIC (Mycobacterium avium [3])	MIC [4]	Selectivity Index [5]	IC50 (HepG2)	MIC (Mycobacterium kansasii [6])	MIC (Mycobacterium kansasii [7])	inhibition [8]	MIC (Mycobacterium avium [9])	MIC (Mycobacterium kansasii [10])	MIC (Mycobacterium kansasii [11])	MIC (Mycobacterium kansasii [12])
COc1cc(Cl)ccc1C(=S)Nc1cc(Cl)ccc1O	16 µM (≈ 5.25 µg/mL)	62.5 µM (≈ 20.5 µg/mL)	32 µM (≈ 10.5 µg/mL)	62.5 µM (≈ 20.5 µg/mL)	0.14	8.49 µM	32 µM (≈ 10.5 µg/mL)	62.5 µM (≈ 20.5 µg/mL)	9%	32 µM (≈ 10.5 µg/mL)	125 µM (≈ 41 µg/mL)	62.5 µM (≈ 20.5 µg/mL)	125 µM (≈ 41 µg/mL)
COc1ccc(Cl)cc1C(=O)Nc1ccc(Br)cc1O	500 µM (≈ 178 µg/mL)	8 µM (≈ 2.85 µg/mL)	500 µM (≈ 178 µg/mL)	4 µM (≈ 1.43 µg/mL)	2	7.98 µM	250 µM (≈ 89.2 µg/mL)	250 µM (≈ 89.2 µg/mL)	0%	500 µM (≈ 178 µg/mL)	500 µM (≈ 178 µg/mL)	500 µM (≈ 178 µg/mL)	250 µM (≈ 89.2 µg/mL)
COc1cc(Cl)ccc1C(=S)Nc1cc(Cl)c(Cl)cc1O	16 µM (≈ 5.8 µg/mL)	32 µM (≈ 11.6 µg/mL)	62.5 µM (≈ 22.7 µg/mL)	32 µM (≈ 11.6 µg/mL)	0.1	3.16 µM	16 µM (≈ 5.8 µg/mL)	32 µM (≈ 11.6 µg/mL)	0%	62.5 µM (≈ 22.7 µg/mL)	62.5 µM (≈ 22.7 µg/mL)	32 µM (≈ 11.6 µg/mL)	62.5 µM (≈ 22.7 µg/mL)
COc1cc(Cl)ccc1C(=O)Nc1cc(Cl)ccc1O	125 µM (≈ 39 µg/mL)	125 µM (≈ 39 µg/mL)	125 µM (≈ 39 µg/mL)	125 µM (≈ 39 µg/mL)	0.7	87 µM	16 µM (≈ 4.99 µg/mL)	62.5 µM (≈ 19.5 µg/mL)	0%	125 µM (≈ 39 µg/mL)	125 µM (≈ 39 µg/mL)	125 µM (≈ 39 µg/mL)	62.5 µM (≈ 19.5 µg/mL)
COc1cc(Cl)ccc1C(=S)Nc1cc(Br)ccc1O	16 µM (≈ 5.96 µg/mL)	32 µM (≈ 11.9 µg/mL)	32 µM (≈ 11.9 µg/mL)	32 µM (≈ 11.9 µg/mL)	0.2	6.53 µM	32 µM (≈ 11.9 µg/mL)	32 µM (≈ 11.9 µg/mL)	0%	62.5 µM (≈ 23.3 µg/mL)	62.5 µM (≈ 23.3 µg/mL)	32 µM (≈ 11.9 µg/mL)	62.5 µM (≈ 23.3 µg/mL)
COc1cc(Cl)ccc1C(=S)Nc1ccc(Br)cc1O	16 µM (≈ 5.96 µg/mL)	32 µM (≈ 11.9 µg/mL)	32 µM (≈ 11.9 µg/mL)	16 µM (≈ 5.96 µg/mL)	0.24	3.88 µM	16 µM (≈ 5.96 µg/mL)	32 µM (≈ 11.9 µg/mL)	10%	32 µM (≈ 11.9 µg/mL)	62.5 µM (≈ 23.3 µg/mL)	32 µM (≈ 11.9 µg/mL)	32 µM (≈ 11.9 µg/mL)
COc1ccc(Cl)cc1C(=S)Nc1ccc(Cl)cc1O	16 µM (≈ 5.25 µg/mL)	32 µM (≈ 10.5 µg/mL)	32 µM (≈ 10.5 µg/mL)	16 µM (≈ 5.25 µg/mL)	0.28	4.45 µM	32 µM (≈ 10.5 µg/mL)	32 µM (≈ 10.5 µg/mL)	0%	62.5 µM (≈ 20.5 µg/mL)	62.5 µM (≈ 20.5 µg/mL)	32 µM (≈ 10.5 µg/mL)	32 µM (≈ 10.5 µg/mL)
COc1cc(Cl)ccc1C(=O)Nc1ccc(Br)cc1O	125 µM (≈ 44.6 µg/mL)	125 µM (≈ 44.6 µg/mL)	125 µM (≈ 44.6 µg/mL)	125 µM (≈ 44.6 µg/mL)	0.37	46.6 µM	125 µM (≈ 44.6 µg/mL)	125 µM (≈ 44.6 µg/mL)	0%	125 µM (≈ 44.6 µg/mL)	125 µM (≈ 44.6 µg/mL)	125 µM (≈ 44.6 µg/mL)	125 µM (≈ 44.6 µg/mL)
COc1ccc(Cl)cc1C(=S)Nc1cc(C(F)(F)F)ccc1O	32 µM (≈ 11.6 µg/mL)	32 µM (≈ 11.6 µg/mL)	62.5 µM (≈ 22.6 µg/mL)	32 µM (≈ 11.6 µg/mL)	0.18	5.86 µM	16 µM (≈ 5.79 µg/mL)	32 µM (≈ 11.6 µg/mL)	8%	62.5 µM (≈ 22.6 µg/mL)	62.5 µM (≈ 22.6 µg/mL)	62.5 µM (≈ 22.6 µg/mL)	32 µM (≈ 11.6 µg/mL)
COc1ccc(Cl)cc1C(=S)Nc1cc(Cl)ccc1O	8 µM (≈ 2.63 µg/mL)	32 µM (≈ 10.5 µg/mL)	32 µM (≈ 10.5 µg/mL)	16 µM (≈ 5.25 µg/mL)	0.54	8.6 µM	16 µM (≈ 5.25 µg/mL)	32 µM (≈ 10.5 µg/mL)	0%	32 µM (≈ 10.5 µg/mL)	16 µM (≈ 5.25 µg/mL)	8 µM (≈ 2.63 µg/mL)	32 µM (≈ 10.5 µg/mL)
